In the library only some 1.8% were active in any assay of this set; here they are far more common.
PERK inh: blocks human PERK kinase | inhibition, % at 5.6 µM | CHO PERK-DD fusion, SEAP luminescence translation reporter | 220,000 tested, 0.17% active | Q9NZJ5;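 active means inhibition above the mean inhibition of all tested compounds plus 3 SD, set separately per screening campaign, cut at about 2.9% in these data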;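 further: PERK kinase domain activated by AP20187 dimerizer at 100 nM; 0% = DMSO with dimerizer and 100% = rapamycin at 8.4 µM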
STAT3 act-1: activators of IL-6 induced STAT3 signaling. U3A cells, IL-6 STAT3-luciferase reporter, luminescence; 100% = signal with IL-6 EC80 alone. activation (% of control), % at 5.6 µM. 190,000 tested, 0.91% active;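 active means activation above the screen-wide mean of compound activation plus 3 SD, cut at about 130% in these data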;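 further: 0% = background luminescence of wells with medium and substrate only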
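System – human U3A cells carrying STAT3-luciferase construct · Probe or stimulus – Interleukin-6, 33 ng/mL · Schedule – compound 1 h, then IL-6 6 h at 37 °C · Signal – luminescence from STAT3-driven luciferase reporter · Evaluation – percent of IL-6-only median luminescence · Benchmarks – IL-6-only high control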
STAT3 inh: inhibitors of IL-6 induced STAT3 signaling; inhibition, % at 5.5 µM; AID 862; 190,000 tested, 0.89% active; U3A cells, IL-6 STAT3-luciferase reporter, luminescence; host cell line lacks STAT1;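 active means inhibition above the mean inhibition across all screened compounds plus 3 SD, cut at about 44% in these data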;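 further: 0% = DMSO only wells and 100% = 100 µM nifuroxazide control wells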
STAT1 blocker: inhibitors of IFN-gamma induced STAT1 signaling; NIH 3T3 STAT1-luciferase reporter, luminescence; inhibition, % at 5.5 µM; 200,000 tested, 0.35% active; AID 920;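 active means inhibition above a set limit, the mean inhibition across all tested compounds plus 3 SD, cut at about 34% in these data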;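 further: 0% = IFN-gamma with DMSO and 100% = IFN-gamma with 300 µM nifuroxazide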
STAT3 act-2: confirmation of STAT3 signaling activators; shares compounds with STAT3 act-1; U3A STAT3-luciferase reporter, IL-6 potentiation, luminescence; U3A cells lack STAT1; 100 means same as IL-6 alone; potentiation (% of control), % at 5.7 µM; 1,200 tested, 64% active;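 active means percent activation of the STAT3 luciferase reporter above a set limit taken from the earlier primary screen, cut at about 130% in these data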;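 further: 0% = background signal of medium plus substrate and 100% = median of IL-6 with DMSO wells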
NFkB act STAT3ct: activates NF-kappaB, counter-screen to STAT3 activators | shares compounds with STAT3 act-1 | human cells, NF-kappaB reporter activation | activation (% of control), % at 5.7 µM | 1,200 tested, 11% active | AID 1309; in the data active means activation above about 120%;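 further: reporter induced by TNF-alpha stimulation; 100% = median of stimulated DMSO wells and 0% = no signal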
STAT1 act: activates STAT1, counter-screen to STAT3 activators; shares compounds with STAT3 act-1; NIH 3T3 STAT1-luciferase reporter, IFN-gamma, luminescence; activation (% of control), % at 5.7 µM; 1,200 tested, 13% active;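 active means activation above the solvent-only control well mean plus 3 SD, set per screening run, cut at about 120% in these data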;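 further: 100% = IFN-gamma with DMSO median signal so 100% means no change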
* marks the source's active call; other numbers are inactive results; . = no result given.

SMILES	PERK inh	STAT3 act-1	STAT3 inh	STAT1 blocker	STAT3 act-2	NFkB act STAT3ct	STAT1 act
C/[N+]([O-])=C/c1c(OCc2ccc(Cl)cc2Cl)ccc2ccccc12	0.9	138.2*	-30.9	-13.2	115.2	97.8	84.6
O=C(Nc1ccncc1)C1CCN(S(=O)(=O)c2cccs2)CC1	-0.4	97.7	5.1	9.5	.	.	.
COn1c(-n2nc(C)cc2C)nc2ccccc2c1=O	1.1	102.9	1.9	-0.1	.	.	.
O=C(CCl)Nc1ccccc1C(=O)NCc1ccccc1	0.2	95.2	8.2	-4.3	.	.	.
O=C1c2ccccc2C(=O)N1CC1c2ccccc2CCN1C(=O)C1CCCCC1 (stereo not given)	-1.5	106.2	-1.1	14.1	.	.	.
COc1c(Cl)cccc1-c1cn2ccccc2n1	-1.0	.	.	.	.	.	.
O[C@H]1COC2C1OC[C@@H]2O (stereo not given in full)	1.4	92.8	10.5	10.4	.	.	.
Cn1c(-c2ccccn2)[n+](C)c2ccccc21	0.5	105.4	-4.9	-3.2	.	.	.
Cc1nc(NC(=O)CC(C)C)sc1-c1csc(Nc2ccc(Cl)cc2)n1	-0.1	141.3*	-51.1	6.0	120.4	100.5	98.6
COc1ccccc1-c1n[nH]c(=S)n1N	0.7	91.3	14.9	5.8	.	.	.
COc1ccc(S(=O)(=O)N2CCC(CN3C(=O)c4cccc5cccc(c45)C3=O)CC2)cc1	-0.5	151.8*	-66.1	-4.4	134.7*	107.5	122.5*
C/C(=C\C(=S)Nc1ccccc1)Nc1cccc2ccccc12	-0.8	155.3*	-58.3	-14.2	142.2*	108.7	118.7
COc1cccc(-c2nc(NC(C)(C)C)c3ccccc3n2)c1O	0.1	143.3*	-45.5	5.1	129.3	105.6	102.5
O=C(COC(=O)c1cc(=O)c2ccccc2o1)NC1CCCC1	0.3	100.9	3.8	3.5	.	.	.
Cc1ccc(OCC(=O)Nc2cccc3nsnc23)c(C)c1	2.1	144.8*	-52.7	5.1	130.7	104.8	94.3
CCCCCNC(=O)C1CC(=O)OC12CCCCC2 (stereo not given)	0.9	99.0	3.4	-6.3	.	.	.
CCc1ccccc1Nc1nc(N)nc(COC(=O)c2cccn2C)n1	-1.4	147.0*	-44.5	-9.1	150.3*	110.0	125.1*
CCCCCC(=O)Nc1nc(C)c(-c2csc(Nc3ccc(Cl)cc3)n2)s1	-0.3	148.3*	-60.0	14.5	130.2	104.1	97.9
O=C1Cn2c(nc3ccccc32)N1c1cccc(C(F)(F)F)c1	-0.4	136.2*	-37.4	2.5	114.7	106.2	111.1
Cc1ccc(C(=O)Nc2cccc(C(=O)N3CCOCC3)c2)cc1	-1.6	105.3	-2.7	-5.7	.	.	.
O=C(NC(=S)Nc1nc2c(ccc3ccccc32)s1)c1cccs1	-0.2	139.7*	-47.0	0.1	142.1*	99.6	80.1
COc1ccccc1NC(=O)COC(=O)Cc1c[nH]c2ccccc12	1.0	140.7*	-51.4	19.6	141.9*	109.1	95.8
O=C(NC1CCCCC1)C1Cc2ccccc2CN1S(=O)(=O)c1ccc(F)cc1 (stereo not given)	-0.7	106.6	-7.0	-1.5	.	.	.
COc1cc2cc(/C=C/C(=O)c3ccco3)c(Cl)nc2cc1OC	-0.8	138.9*	-45.5	1.5	110.7	109.4	94.9
COc1cc2c(cc1NC(=O)C(C)Sc1cccc[n+]1[O-])oc1ccccc12 (stereo not given)	-0.6	136.3*	-42.7	-18.0	138.8*	112.3	114.9
SMILES	PERK inh	STAT3 act-1	STAT3 inh	STAT1 blocker	STAT3 act-2	NFkB act STAT3ct	STAT1 act
Cc1cccc(NS(=O)(=O)c2ccc(C)c(C(=O)OCC(=O)Nc3cc(C)on3)c2)c1	-2.1	140.1*	-43.3	7.8	139.7*	105.9	101.3
Cc1ccccc1C1c2[nH]c3ccccc3c2CCN1C(=O)c1ccc(=O)n(C)n1 (stereo not given)	0.3	162.9*	-65.5	9.6	168.8*	103.3	97.6
Cc1cc(C)n(-c2nc3ccccc3c(=O)n2OCc2ccc(Cl)cc2)n1	-0.4	144.8*	-45.4	12.4	127.7	102.0	94.6
CCn1cc(C(=O)N2CCc3ccccc32)c(=O)c2cc(S(=O)(=O)N3CCOCC3)ccc21	0.4	145.9*	-41.7	-6.9	128.4	105.2	99.3
Cc1noc(C(F)(F)F)c1C(=O)NNC(=O)c1ccccc1	1.9	.	.	.	.	.	.
Oc1ccc(C=Nc2cccc3ncccc23)c(O)c1	-0.5	106.0	-2.3	1.6	.	.	.
CCOc1ccc(C=Nc2cccc3ncccc23)cc1	1.2	148.9*	-59.3	6.1	147.8*	102.4	119.4
CCOC(=O)C1=C(Nc2ccccc2)OCC1=O	1.2	97.6	7.1	-6.5	.	.	.
Cc1ccc2nc(SCc3nnc(-c4ccccc4Br)o3)[nH]c2c1	-0.5	139.6*	-45.4	-1.5	123.5	100.4	99.5
CCCn1c(SCC(=O)NCc2ccccc2)n[nH]c1=O	0.5	106.1	-2.0	13.1	.	.	.
COc1ccccc1NC(=O)C1=C(C)NC(=O)NC1c1ccccc1[N+](=O)[O-] (stereo not given)	0.2	143.6*	-44.4	12.2	138.1*	104.3	98.5
CCOc1ccccc1C(=O)Nn1c(C2CCC2)nc2ccccc2c1=O	-0.3	162.0*	-70.0	-2.9	158.3*	98.2	99.2
C=CCOC(=O)C1=C[C@@H](c2ccc3c(c2)OCO3)C[C@@H](OCc2ccc(CO)cc2)O1	-0.2	.	.	-0.4	.	.	.
O=C(c1ccccc1)N1CCN2C(=O)c3ccccc3C12c1ccc(Cl)cc1 (stereo not given)	-2.0	417.8*	-375.8	26.9	282.6*	112.0	75.0
CCC(=O)Oc1oc(-c2ccccc2)nc1C=Nc1ccccc1OC	1.3	144.0*	-49.8	-1.1	129.1	114.8	99.5
CCCCCCOC1(c2ccccc2)OC(=O)c2ccccc21 (stereo not given)	0.9	105.1	1.5	1.8	.	.	.
Cc1ccc(N2C(=O)C3NN=C(C(=O)OCc4ccccc4)C3C2=O)c(C)c1 (stereo not given)	0.7	96.0	2.4	2.8	.	.	.
O=C(NC(=S)Nc1ccc(Cc2ccncc2)cc1)c1ccccc1	-0.5	93.9	8.6	-12.3	.	.	.
COc1ccc(C2c3[nH]c4ccccc4c3CCN2CCCn2cccn2)c(C)c1C (stereo not given)	-1.1	162.6*	-67.0	2.5	162.6*	101.0	95.2
Cc1nnc(NC(=O)c2cccc(S(=O)(=O)N3CCc4ccccc43)c2)s1	-0.8	88.8	12.1	8.0	.	.	.
CCOC(=O)c1ccc(NC(=O)N2CCN(C(=O)C3CCCO3)CC2)cc1 (stereo not given)	0.7	92.3	12.2	-2.7	.	.	.

From PubChem
